Assay results from paper PMC5632222 (Journal of pharmaceutical and biomedical analysis, 2017).

Key:
[1] = Stability of VX-970 in human plasma; type: in vitro ADME
How it was run: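 Test compound was spiked into human plasma at QC levels of 5, 150 and 4000 ng/mL, in triplicate. Long-term stability: 8 months at -80 °C, read against freshly prepared standard curves. Freeze/thaw: 3 cycles, frozen at -80 °C and thawed on separate days, compared with fresh samples. Bench stability: 4 h at room temperature. Quantitation was by LC-MS/MS with deuterated internal standard.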

[2] = type: in vitro ADME; settings: bile spiked human plasma, room temperature 4 h
How it was run: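 Bile from treated animals, containing the direct glucuronide, was spiked into human plasma. Parent compound was quantitated by LC-MS/MS before and after 4 h at room temperature. Bile was also spiked into phosphate buffers at pH 5, 6, 7, 8 and 9 with the same 4 h room-temperature hold. The glucuronide was monitored via the 639.5>433.5 channel.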

[3] = Plasma pharmacokinetics in a patient after IV infusion of VX-970; type: in vivo, human
How it was run: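 One patient received a 1 h IV infusion at 60 mg/m², with blood sampled from 0 to 72 h. Plasma (50 µL) was spiked with deuterated internal standard, precipitated with acetonitrile, diluted with water and run by positive-ESI MRM LC-MS/MS. Calibration spanned 3–5000 ng/mL, and the glucuronide channel was also monitored. PK parameters were derived non-compartmentally.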

[4] = Stability of VX-970 in stock solution; type: physicochemical
[5] = tested on: pooled human liver microsomes; assay: Glucuronidation incubation in permeabilized human microsomes; type: in vitro ADME
How it was run: (§1)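 Pooled liver microsomes (human for line 1, female rat for line 2), permeabilized with 25 µg/mL alamethicin at 0.25 mg/mL protein in 0.1 M phosphate pH 7.4, 50 mM Tris-HCl, 10 mM MgCl₂. Test compound at 5,000 ng/mL; started with […]. Sampled at 0 and 60 min, quenched in acetonitrile, run in triplicate. LC-MS/MS read parent and the 639.5>433.5 glucuronide channel.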

[6] = tested on: pooled female rat microsomes; assay: Glucuronidation incubation in permeabilized rat microsomes; type: in vitro ADME
How it was run: as §1

[7] = one patient, 1 h IV infusion 60 mg/m^2, non-compartmental

recovery at 8 months ([1]; human, plasma): 92.2 to 100%
Stability (%) ([1]; plasma 3 freeze-thaw cycles, −80 °C, QCH 4000 ng/mL): 98.1%
Stability (%) ([1]; plasma 3 freeze-thaw cycles, −80 °C, QCL 5 ng/mL): 98.1%
Stability (%) ([1]; plasma 3 freeze-thaw cycles, −80 °C, QCM 150 ng/mL): 99.6%
Stability (%) ([1]; plasma 8 months, −80 °C, QCH 4000 ng/mL): 96.2%
Stability (%) ([1]; plasma 8 months, −80 °C, QCL 5 ng/mL): 92.2%
Stability (%) ([1]; plasma 8 months, −80 °C, QCM 150 ng/mL): 100.1%
Stability (%) ([1]; plasma 4 h, ambient temp., QCH 4000 ng/mL): 100.2%
Stability (%) ([1]; plasma 4 h, ambient temp., QCL 5 ng/mL): 96.2%
Stability (%) ([1]; plasma 4 h, ambient temp., QCM 150 ng/mL): 96.0%
VX-970 concentrations in bile spiked plasma, % stable [2]: 96.5%
AUC(0-inf) ([3]; human, plasma, iv, 60 mg/m^2): 2500 ng·h/mL
AUC(0-t) ([3]; human, plasma, iv, 60 mg/m^2): 2430 ng·h/mL
Cmax ([3]; human, plasma, iv, 60 mg/m^2): 343 ng/mL
half-life ([3]; human, plasma, iv, 60 mg/m^2): 14 h
Cl [3, 7]: 24.0 L/h/m^2
Vss [3, 7]: 386 L/m^2
Stability (%) ([4]; stock solution 8 months, −80 °C, 100,000 ng/mL): 95.7%
Stability (%) ([4]; stock solution 6 h, ambient temp, 100,000 ng/mL): 96.7%
Drug remaining in the incubation mixture ([5]; human microsomes 0.25 mg/mL, 5,000 ng/mL VX-970, UDPGA, 60 min): 99.9%
Glucuronidation ([5]; permeabilized human microsomes, 5,000 ng/mL VX-970, 60 min): no glucuronidation
Metabolite in the 639.3>433.5 m/z glucuronide channel ([6]; rat microsome incubation of VX-970): No metabolite was observed
Drug remaining in the incubation mixture ([6]; rat microsomes 0.25 mg/mL, 5,000 ng/mL VX-970, UDPGA, 60 min): 87.5%
Structure (SMILES): CNCc1ccc(-c2cc(-c3nc(-c4ccc(S(=O)(=O)C(C)C)cc4)cnc3N)on2)cc1 [VX-970]
